In paper PMC3103050 (Genes to cells : devoted to molecular & cellular mechanisms, 2009):
Like-named read-outs stand apart in the source and are kept apart here.

T1: His-REV1(1130–1251) (Homo sapiens, UniProt Q9UBZ9)
T1 sequence (Q9UBZ9 1130-1251): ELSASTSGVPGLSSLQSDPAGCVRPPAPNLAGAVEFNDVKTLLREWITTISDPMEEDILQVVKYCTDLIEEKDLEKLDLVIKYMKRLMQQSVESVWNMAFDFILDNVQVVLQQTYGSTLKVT

T2: His-REV1(1130–1251) (human, UniProt Q9UBZ9 1130-1251)
T2 sequence (looked up): T1 sequence (Q9UBZ9 1130-1251)

T3: His-Polκ(1–615) (human, UniProt Q9UBT6 1-615)
T3 sequence (looked up): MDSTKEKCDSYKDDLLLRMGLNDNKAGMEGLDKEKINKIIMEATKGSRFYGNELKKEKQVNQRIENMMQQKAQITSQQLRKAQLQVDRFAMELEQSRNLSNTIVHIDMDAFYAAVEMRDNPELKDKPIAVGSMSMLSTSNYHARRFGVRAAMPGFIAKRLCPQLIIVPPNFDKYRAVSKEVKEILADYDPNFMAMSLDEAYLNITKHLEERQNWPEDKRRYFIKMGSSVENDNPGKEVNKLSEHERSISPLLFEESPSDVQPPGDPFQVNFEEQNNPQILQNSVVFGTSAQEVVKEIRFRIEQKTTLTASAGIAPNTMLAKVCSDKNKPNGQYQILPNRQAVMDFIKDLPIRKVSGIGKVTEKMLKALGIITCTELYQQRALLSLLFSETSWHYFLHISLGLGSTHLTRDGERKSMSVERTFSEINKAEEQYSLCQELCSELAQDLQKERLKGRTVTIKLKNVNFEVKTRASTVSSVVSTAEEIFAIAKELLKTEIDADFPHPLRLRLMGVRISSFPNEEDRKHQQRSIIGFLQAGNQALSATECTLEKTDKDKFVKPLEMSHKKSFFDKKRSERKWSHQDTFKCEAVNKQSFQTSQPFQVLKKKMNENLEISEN

B1: κ564-575FF (peptide)
peptide: CKKSFFDKKRSER
B2: η694-713FF (peptide)
peptide: CKRPRPEGMQTLESFFKPLTH
B3: κ562-575FF (peptide)
peptide: CSHKKSFFDKKRSER
B4: η524-539FF (peptide)
peptide: CQSTGTEPFFKQKSLLL
B5: GST-REV1(826–1251) (domain or fragment, human, UniProt Q9UBZ9 826-1251, looked up)
chain: PTNLNPSTCPSRPSVQSSHFPSGSYSVRDVFQVQKAKKSTEEEHKEVFRAAVDLEISSASRTCTFLPPFPAHLPTSPDTNKAESSGKWNGLHTPVSVQSRLNLSIEVPSPSQLDQSVLEALPPDLREQVEQVCAVQQAESHGDKKKEPVNGCNTGILPQPVGTVLLQIPEPQESNSDAGINLIALPAFSQVDPEVFAALPAELQRELKAAYDQRQRQGENSTHQQSASASVPKNPLLHLKAAVKEKKRNKKKKTIGSPKRIQSPLNNKLLNSPAKTLPGACGSPQKLIDGFLKHEGPPAEKPLEELSASTSGVPGLSSLQSDPAGCVRPPAPNLAGAVEFNDVKTLLREWITTISDPMEEDILQVVKYCTDLIEEKDLEKLDLVIKYMKRLMQQSVESVWNMAFDFILDNVQVVLQQTYGSTLKVT
B6: κ560-575FF (peptide)
peptide: CEMSHKKSFFDKKRSER
B7: ι539-554FF (peptide)
peptide: CASRGVLSFFSKKQMQD

Columns and labels:
[1] = test system: REV1(1130–1218); test: Surface plasmon resonance, REV1; format: binding, human; details: SPR; REV1 derivative lacking a portion essential for the interaction with Polκ; data not shown
[2] = target: T1, His-REV1(1130–1251); test: Surface plasmon resonance, His-REV1; format: binding; details: SPR, BIACORE 2000, CM5 chip; His-REV1(1130–1251) 1.1 µM in Fig. 2A
How it was run: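 SPR on BIACORE 2000. Synthetic peptides carrying an added N-terminal Cys were thiol-coupled to CM5 dextran. His-REV1(1130–1251) was cut from a GST-His fusion with Factor Xa, purified on Ni-NTA, then cleared of uncleaved fusion on glutathione resin. Varying concentrations were injected in 10 mM HEPES pH 7.5, 150 mM NaCl, 3 mM EDTA, 0.005% P20 at 20 µl/min, 25°C; contact 60 s, dissociation 120 s. Control-cell signal was subtracted. Kd came from equilibrium analysis of mean signals.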

[3] = target: PCNA (Homo sapiens, UniProt P12004); test: Surface plasmon resonance, PCNA binding to immobilized peptides; details: SPR; data not shown
How it was run: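 PCNA binding by SPR against synthetic peptides that carry an added N-terminal Cys, coupled through the sulfhydryl to CM5 carboxylated dextran sensor chips by thiol activation chemistry. The peptide–protein signal minus the control-cell signal was analysed and scored + or −.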

[4] = target: B5; test: pull-down
[5] = target: T4, PCNA (UniProt P12004 1-261); test: SPR
[6] = target: T4, PCNA; test: SPR; remark: listed apart in the source
[7] = target: T2, His-REV1(1130–1251); test: SPR
[8] = target: T3, His-Polκ(1–615); test: pull-down

T4 sequence (P12004 whole entry): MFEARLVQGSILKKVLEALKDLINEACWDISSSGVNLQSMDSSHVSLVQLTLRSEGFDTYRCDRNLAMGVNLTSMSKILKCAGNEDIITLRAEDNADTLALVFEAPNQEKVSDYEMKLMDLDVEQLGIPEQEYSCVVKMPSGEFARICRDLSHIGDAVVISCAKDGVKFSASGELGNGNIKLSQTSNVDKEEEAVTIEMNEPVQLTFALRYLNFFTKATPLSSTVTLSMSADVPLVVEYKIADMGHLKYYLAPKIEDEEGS
Sequence of PCNA (Homo sapiens, UniProt P12004) (P12004 whole entry, species assumed): as the sequence (P12004 whole entry) above

## CEMSHKKSAADKKRSER [κ560-575AA]
[1]
  Interaction of REV1(1130–1218) with immobilized peptide (in words): failed to interact
[2]
  Binding of His-REV1(1130–1251) / REV1-CTD to immobilized peptide (in words): but not to κ560-575AA

## CPLEMSHKKSFFDKK [κ558-571FF]
[2]
  Binding of His-REV1(1130–1251) / REV1-CTD to immobilized peptide (in words): failure of κ558-571FF to bind REV1-CTD

## CKRPRPEGMQTLESAAKPLTH [η694-713AA]
[3]
  PCNA binding to immobilized peptide (in words): failed to bind

## B1
[4]
  binding result: binds

## B2
[5]
  Kd: ~0.3 µM
[6]
  Kd: ~0.4 µM

## B3
[4]
  binding result: binds

## B4
[7]
  Kd: 13 µM

## B5
[8]
  binding result: binds

## B6
[7]
  Kd: 7.6 µM

## B7
[7]
  Kd: 69 µM
